Experiment [1] deals with T1, CatSper (Homo sapiens, UniProt Q7RTX7+Q86XQ3+Q8NEC5+Q96P56). In words: Activator concentration-response curves in the presence of increasing inhibitor. The format is cell-based. Put shortly:
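Washed human donor sperm in low pH/low K+ buffer (pH 6.7) were loaded with 10 µM Fluo-4-AM plus 1 mM probenecid, 30 min, room temperature, dark. FLIPR read: ex 470–495/em 515–575 nm. Activator concentration-response curves were run with increasing concentrations of competitive antagonist, added 2 min before the activator. Activator EC50 values were taken from maximal peak height (four-parameter fit). pKB came from Schild regression.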

Experiment [2] addresses T1, CatSper. The experiment is described as follows: Human sperm calcium influx assay, activation. The format is cell-based. The conditions noted are these: for effect on [Ca2+]i as activator: concentrations up to 10 µM; for Emax: read-out: Emax, %, Steroid Alone. Summed up: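 Semen from healthy donors was liquefied at 37 °C, washed twice in low pH/low K+ buffer (pH 6.7, 0.2 mM CaCl2), then loaded with 10 µM Fluo-4-AM plus 1 mM probenecid, 30 min, room temperature, dark. On FLIPR, buffer was added first, then openers 2 min later. Fluorescence was read for 7 min at 2-s intervals. EC50 came from 8-point, 3-fold dilutions in duplicate, peak height, four-parameter fit. Emax is relative to 3 µM progesterone. Activators were retested with 30 µM mibefradil.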

The target of experiment [3] is T1, CatSper. The format is cell-based. The conditions noted are these: for IC50: human sperm.
Experiment [4] concerns human sperm. The experiment is described as follows: Computer-assisted sperm analysis. The format is cell-based. The conditions noted are these: for effect on total and progressive sperm motility: up to 30 µM. Summed up:
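Donor semen was liquefied ≥40 min at 37 °C, then swim-up in HAM's F10 for 1 h at 37 °C, 5% CO2. Cells were adjusted to 10x10^6/mL and capacitated in HAM's F10 with 5% BSA and 15 mM NaHCO3 at 37 °C, 5% CO2, with test compound or DMSO. HAM was induced with 100 nM progesterone or 100 nM PGE1. CASA at 37 °C used ≥10 fields, ≥200 cells. Motility classes came from VAP/VSL/VCL-derived LIN and STR, normalized to vehicle controls, ≥3 experiments.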

Experiment [5] concerns the target T1, CatSper. The following applies: read-out: EC50, patch-clamp electrophysiology; ref Lishko et al., 2011; cited from earlier work. Background: The patch-clamp technique gives a direct electrical read-out from membranes.
Experiment [6] addresses T1, CatSper. The following applies: read-out: EC50, rapid-mixing calcium fluorimetry; ref Strunker et al., 2011; cited from earlier work.
Where [7] appears, read: Schild pKB, opener PGE1, mean ± standard error.
[8] abbreviates: Schild pKB, opener PROG, mean ± standard error.
[9] abbreviates: Schild pKB, opener l-Sirenin, mean ± standard error.
Where [10] appears, read: average pKB, Schild analysis, averaged across the activators, PROG, PGE1 and l-sirenin, mean ±SD.
[11] abbreviates: KB, Leff-Dougall analysis, averaged across the activators, PROG, PGE1 and l-sirenin.
[12] abbreviates: Leff-Dougall pKB, opener PGE1, from IC50, mean ± SD.
Setting [13] is: Leff-Dougall pKB, opener PROG, from IC50, mean ± SD.
[14] abbreviates: Leff-Dougall pKB, opener l-Sirenin, from IC50, mean ± SD.
Where [15] appears, read: pIC50, inhibition of PGE1-induced calcium influx, opener 10 nM PGE1 (EC80), mean ±SD.
The mark [16] stands for this setting: pIC50, inhibition of l-sirenin-induced calcium influx, opener 3 µM l-sirenin (EC80), mean ±SD.
Setting [17] is: pEC50, calcium influx, Steroid Alone, human sperm, mean ±SD.

“Also recorded” adds a separate entry of the source. Read-outs that look alike come from different tables or passages of the source.

Here are results for five compounds from publication PMC8969127 (Molecular Pharmacology, 2022).

As usually defined, the EC50 is the concentration at which the effect is half-maximal. Usually Emax stands for the size of the effect at its maximum, as opposed to the concentration needed. As usually defined, the IC50 is the concentration that gives 50% inhibition.

Take `C#C[C@]1(O)CC[C@H]2[C@@H]3CCC4=CC(=O)CC[C@@H]4[C@H]3CC[C@@]21CC` [compound 5, levonorgestrel]: the Kb in experiment [1] (setting [7]) was 437 µM; in experiment [1] (setting [8]), 0.158 µM; in experiment [1] (setting [9]), 56.2 µM; in experiment [1] (setting [10]) it was 15.8 µM; in experiment [3] (setting [11]) it was 4.5 µM; in experiment [3] (setting [12]) it was 3.16 µM. Also, the Kb was 3.39 µM in experiment [3] (setting [13]) and 8.51 µM in experiment [3] (setting [14]). Besides, the 50% effective concentration (EC50) in experiment [2] was > 10 µM. In addition, in experiment [2], the “effect on [Ca2+]i as activator” value is reported as “negligible activity”. For the same compound, in experiment [2], the maximal response (Emax) was 15%. Also, the IC50 in experiment [3] (setting [15]) was 30.2 µM; in experiment [3] (setting [16]), 81.3 µM. For the same compound, the “effect on total and progressive sperm motility” value in experiment [4] (CASA, human sperm) is listed as “no significant effect”.

Regarding `CC(=O)O[C@]1(C(C)=O)CC[C@H]2[C@@H]3C[C@H](C)C4=CC(=O)CC[C@]4(C)[C@H]3CC[C@@]21C` [compound 4, medroxyprogesterone acetate], the Kb in experiment [1] (setting [7]) is 4.17 µM; in experiment [1] (setting [8]) it was 0.646 µM; in experiment [1] (setting [9]), 6.03 µM; in experiment [1] (setting [10]), 2.51 µM; in experiment [3] (setting [11]) it was 1.6 µM; in experiment [3] (setting [12]), 1 µM. Moreover, the Kb in experiment [3] (setting [13]) was 0.692 µM; in experiment [3] (setting [14]) it was 6.31 µM; in experiment [3] (mean pKB, Leff-Dougall analysis, averaged across the activators, PROG, PGE1 and l-sirenin, mean ±SD), 1.66 µM. For the same compound, in experiment [2] (listed as MPA), the “effect on [Ca2+]i as activator” value is “little effect on [Ca^2+]i; also recorded: negligible activity”. In addition, the 50% effective concentration (EC50) in experiment [2] (setting [17]) was > 10 µM. The maximal response (Emax) in experiment [2] was 17%. Besides, the IC50 in experiment [3] (setting [15]) is 9.77 µM; in experiment [3] (setting [16]) it was 6.17 µM. In addition, the “effect on total and progressive sperm motility” value in experiment [4] (CASA, human sperm) is “reduced total and progressive motility at 30 µM but not at lower concentrations”.

As to `C[C@]12CCC(=O)C=C1CC[C@@H]1[C@@H]2[C@@H](O)C[C@]2(C=O)[C@@H](C(=O)CO)CC[C@@H]12` [compound 6, aldosterone], the Kb in experiment [1] (setting [7]) is 724 µM; in experiment [1] (setting [8]), 4.17 µM; in experiment [1] (setting [9]), 15.1 µM; in experiment [1] (setting [10]), 36.3 µM; in experiment [3] (setting [11]), 5.1 µM; in experiment [3] (setting [12]), 6.03 µM. Moreover, the Kb was 3.47 µM in experiment [3] (setting [13]) and 6.46 µM in experiment [3] (setting [14]). Moreover, in experiment [2], the “effect on [Ca2+]i as activator” value was “did not increase [Ca^2+]i; also recorded: negligible activity”. Further, the 50% inhibitory concentration (IC50) in experiment [3] (setting [15]) is 57.5 µM; in experiment [3] (setting [16]), 61.7 µM. Further, the “effect on total and progressive sperm motility” value in experiment [4] (CASA, human sperm) is “no significant effect”.

Take `COCC(=O)O[C@]1(CCN(C)CCCc2nc3ccccc3[nH]2)CCc2cc(F)ccc2[C@@H]1C(C)C` [mibefradil]: the “calcium influx elicited by the blocker itself” value in experiment [2] (ML218 up to 100 µM, mibefradil at higher concentrations) is on record as “we did not observe a mibefradil-induced calcium influx”. Moreover, the “block of calcium influx for all modes of channel opening” value in experiment [3] (blocker 30 µM) is “completely blocked influx”. Further, the IC50 in experiment [3] (setting [15]) is 8.32 µM; in experiment [3] (setting [16]) it was 8.13 µM. For the same compound, in experiment [4] (CASA, human sperm), the “concentration that completely ablated total and progressive motility” value stood at 30 µM. Also, in experiment [4] (HAM induced with 100 nM PROG or 100 nM PGE1, 4 hours, capacitating conditions), the “concentration that completely ablated HAM” value worked out at 10 µM.

Turning to `CC(=O)[C@H]1CC[C@H]2[C@@H]3CCC4=CC(=O)CC[C@]4(C)[C@H]3CC[C@]12C` [compound 1, progesterone], the concentration giving a half-maximal response (EC50) is 0.0037 µM in experiment [2] (EC50, increase of [Ca2+]i in human sperm); 0.00372 µM in experiment [2] (setting [17]); 0.0077 µM in experiment [5]; 0.042 µM in experiment [6]. The maximum response (Emax) in experiment [2] came to 111%. In addition, the “time at which the calcium signal peaked” value in experiment [2] (then decayed slowly for up to 300 seconds) was ~100 s.
